This is a sample that favours compounds with a hit; in the whole collection about 3.5% have one here.
PAFAH1B3 inh = inhibitors of human PAFAH1B3; recombinant PAFAH1B3, FP-rhodamine probe, fluorescence polarization; inhibition, % at 3.39 µM; 340,000 tested, 0.28% active; AID 492972;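 active = inhibition above the screen-wide average of all tested compounds plus 3 SD, cut at about 25% in these data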
PAFAH2 inh = PAFAH2 (human) inhibition; 340,000 tested, 0.99% active; Q99487; recombinant PAFAH2, FP-rhodamine activity probe, fluorescence polarization; inhibition, % at 3.39 µM;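 active = inhibition above the mean over all tested compounds plus 3 SD, cut at about 30% in these data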;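 also: inhibitors block probe labeling of enzyme so polarization drops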
PREPL inh = human PREPL enzyme inhibition; Q4J6C6; recombinant PREPL, fluorescence polarization activity-based probe; inhibition, % at 5.96 µM; 320,000 tested, 0.68% active; AID 2751; in the data active = inhibition above about 43%
pPAFAH FP inh = inhibitors of human plasma PAF acetylhydrolase (pPAFAH). Q13093. recombinant pPAFAH, FP-rhodamine probe fluorescence polarization. inhibition, % at 3.39 µM. 330,000 tested, 1.5% active;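 active = inhibition above the mean inhibition across the screen plus 3 SD, cut at about 25% in these data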;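 also: inhibitors block binding of the rhodamine activity-based probe so polarization drops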
PAFAH1B2 FP inh = PAFAH1B2 (human) inhibition; P68402; recombinant PAFAH1B2, FP-rhodamine activity probe, fluorescence polarization; inhibition, % at 3.39 µM; 340,000 tested, 1.2% active;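 active = inhibition above the mean of all tested compounds plus 3 SD, cut at about 24% in these data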
Apaf1 inhib = inhibitors of human Apaf-1 apoptosome; reconstituted apoptosome caspase-3 activity, DEVD-Rh110 fluorescence; AID 489030; 330,000 tested, 0.71% active; O14727; inhibition, % at 20 µM; active = inhibition of at least 40% at 20 µM
Target sequence (O14727 whole entry, looked up): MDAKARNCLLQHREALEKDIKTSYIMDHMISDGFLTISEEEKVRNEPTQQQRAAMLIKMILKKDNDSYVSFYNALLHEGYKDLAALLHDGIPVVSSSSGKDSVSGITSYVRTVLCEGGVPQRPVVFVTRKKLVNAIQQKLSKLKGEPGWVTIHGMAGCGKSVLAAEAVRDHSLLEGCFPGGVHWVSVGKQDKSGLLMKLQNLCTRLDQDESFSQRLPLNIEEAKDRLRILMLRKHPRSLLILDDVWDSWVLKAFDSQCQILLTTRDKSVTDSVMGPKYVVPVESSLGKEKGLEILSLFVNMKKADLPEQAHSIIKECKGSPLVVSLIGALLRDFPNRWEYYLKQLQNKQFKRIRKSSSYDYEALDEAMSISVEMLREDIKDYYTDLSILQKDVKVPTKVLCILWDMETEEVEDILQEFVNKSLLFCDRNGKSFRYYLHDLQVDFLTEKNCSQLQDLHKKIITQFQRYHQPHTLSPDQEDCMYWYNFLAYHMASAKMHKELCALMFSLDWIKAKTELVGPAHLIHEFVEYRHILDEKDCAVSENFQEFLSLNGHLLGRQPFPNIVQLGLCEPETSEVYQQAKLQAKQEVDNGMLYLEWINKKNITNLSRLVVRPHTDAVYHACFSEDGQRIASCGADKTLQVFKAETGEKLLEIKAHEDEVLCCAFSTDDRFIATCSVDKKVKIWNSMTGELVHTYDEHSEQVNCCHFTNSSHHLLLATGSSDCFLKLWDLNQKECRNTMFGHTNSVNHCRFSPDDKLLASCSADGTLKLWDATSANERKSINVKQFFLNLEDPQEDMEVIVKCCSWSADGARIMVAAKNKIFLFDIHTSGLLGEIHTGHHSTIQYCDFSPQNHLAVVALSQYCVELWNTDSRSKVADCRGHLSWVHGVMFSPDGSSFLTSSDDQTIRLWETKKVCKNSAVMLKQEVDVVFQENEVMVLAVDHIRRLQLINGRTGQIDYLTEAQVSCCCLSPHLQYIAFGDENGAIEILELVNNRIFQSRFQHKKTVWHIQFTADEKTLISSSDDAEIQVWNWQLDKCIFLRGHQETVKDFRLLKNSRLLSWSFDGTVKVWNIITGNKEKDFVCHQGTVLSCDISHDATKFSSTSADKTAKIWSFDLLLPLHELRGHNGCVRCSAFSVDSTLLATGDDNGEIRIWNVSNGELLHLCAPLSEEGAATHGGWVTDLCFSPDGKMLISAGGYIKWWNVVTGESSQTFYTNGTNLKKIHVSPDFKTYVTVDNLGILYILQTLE
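Material: reconstituted apoptosome with Apaf-1, cytochrome c, caspase-9, procaspase-3, dATP; medium: pH 7.5 Hepes buffer with CHAPS, BSA, DTT; also added: cytochrome c and DEVD-Rh110 substrate; timing: 30 min plus 50 min, RT; signal: Rh110 fluorescence intensity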
Of the large screens only hits and unclear results are named; the others gave an inactive call.

CC1CN(S(=O)(=O)c2cccc(C(=O)OCC(=O)Nc3ccc4c(c3)OCO4)c2)CC(C)O1 (centres undefined)	PAFAH2 inh 67
O=C(NCCc1ccc(Cl)cc1)C1CCC(=O)N1Cc1ccc(F)cc1 (centres undefined)	PAFAH1B2 FP inh 28
COc1cc([N+](=O)[O-])cc(/C=C2/SC(=S)N(Cc3ccccc3)C2=O)c1O	none (no result: Apaf1 inhib)
CC(C)C1Nc2c(O)cc(Cl)c([N+](=O)[O-])c2C2C=CCC21 (centres undefined)	PAFAH1B2 FP inh 42 (no result: PREPL inh, pPAFAH FP inh, Apaf1 inhib)
COc1ccc(S(=O)(=O)N(C)C)cc1NC(=O)CSc1nnc(-c2cccnc2)o1	none
CC(C)(C)S(=O)(=O)N1Cc2ccc(CO)cc2[C@@H]1CCO	none (no result: PREPL inh, pPAFAH FP inh, Apaf1 inhib)
N#Cc1cccc(C(=O)Nc2ccccc2C(=O)NC2CC2)c1	none (no result: PREPL inh, pPAFAH FP inh)
Cc1cc2ncn(S(=O)(=O)N3CCOCC3)c2cc1C	none
O=C(O)Cc1ccc(S(=O)(=O)N2CCCC2)s1	none
COc1ccc(C)cc1NC(=O)CCCNC(=O)Cn1cnc2sc(C)c(C)c2c1=O	none
O=C(/C=C/c1ccc([N+](=O)[O-])cc1)c1ccco1	none
Cc1ccc(S(=O)(=O)NCCCNS(=O)(=O)c2ccc(C)cc2)cc1	pPAFAH FP inh 26
CC(NC(=O)c1cc(S(=O)(=O)N2CCOCC2)ccc1N1CCCC1)c1ccc(Cl)c(Cl)c1 (centres undefined)	pPAFAH FP inh 28.4
O=C(Nc1ccc(F)cc1F)Nc1csc2ccccc12	none (no result: PAFAH1B3 inh, PAFAH2 inh, PAFAH1B2 FP inh)
Nc1ccc(N2CCCCCC2)cc1	pPAFAH FP inh 29, Apaf1 inhib 93 (no result: PAFAH1B3 inh, PAFAH2 inh, PAFAH1B2 FP inh)
N#CCN1CCC2(O)CCCCC2C1c1ccc2c(c1)OCO2 (centres undefined)	none
CC(=O)Nc1ccc2nc3c(=O)n(C)c(=O)n(C)c3nc2c1	pPAFAH FP inh 30
O=C(N/N=C/c1ccc([N+](=O)[O-])o1)c1cc2ccccc2o1	pPAFAH FP inh 30
Cc1c(NC(=O)CN2CCN(C(c3ccccc3)c3ccccc3)CC2)c(=O)n(-c2ccccc2)n1C	none
O=C(O)CC/C(=C\c1ccc(N2CCCC2)c([N+](=O)[O-])c1)c1nc2ccccc2s1	PAFAH1B2 FP inh 103
Cn1c(N)c(C(=O)c2ccc(F)cc2F)c(=O)n(C)c1=O	none
c1ccc(CSc2nnc3c(n2)OC(c2ccco2)Nc2ccccc2-3)cc1 (centres undefined)	pPAFAH FP inh 26.4
O=C(CN1C(=O)/C(=C/c2ccco2)SC1=S)Nc1ccc(O)c(C(=O)O)c1	pPAFAH FP inh 33
CCCCCCCCN1[C@@H](CC(=O)O)c2cc(C(F)(F)F)ccc2S1(=O)=O	PAFAH1B2 FP inh 27
Cn1cccc1C(=O)OCC(=O)Nc1ccc2c(c1)OCO2	none
COc1ccc(C2OC34CCCCC3C(C#N)(C#N)C2(C#N)C(=N)O4)cc1 (centres undefined)	PAFAH1B3 inh 50.3, PAFAH2 inh 61.1, PAFAH1B2 FP inh 45.7
COc1ccccc1C(C)Nc1ccc(S(=O)(=O)N2CCN(C)CC2)cc1[N+](=O)[O-] (centres undefined)	none
COC(=O)CCC(=O)OC1(C)C(=O)C2=CN(CCN3CCOCC3)C(c3ccc(OC)cc3)=CC2=C(Br)C1=O (centres undefined)	Apaf1 inhib 86 (no result: PAFAH1B3 inh, PAFAH2 inh, PAFAH1B2 FP inh)
O=C(c1cc2c(s1)CCCCC2)N1CCN(c2ncccn2)CC1	none
CCOC(=O)c1c(-c2ccc(C)o2)csc1NC(=O)CSc1nncs1	pPAFAH FP inh 25
O=c1oc2ccccc2c(Nc2cc3ccccc3cc2O)c1[N+](=O)[O-]	pPAFAH FP inh 27
CC(=O)c1cccc(NC(=O)NCCc2ccc(Cl)cc2)c1	PAFAH1B2 FP inh 27
C#CCOCCOCCOCCNc1nc(N2CCN(C(=O)CCCCCCCCCCNC(=O)[C@H]([C@@H](C)CC)n3cc(CCCCN=C(N)N)nn3)CC2)nc(N2CCN(C(=O)CCCCCCCCCCNC(=O)[C@H](CCCN=C(N)N)n3cc(C[C@@H](C)CC)nn3)CC2)n1	PREPL inh 69.0, Apaf1 inhib 45.6 (no result: PAFAH1B3 inh, PAFAH2 inh, PAFAH1B2 FP inh)
O=C(O)c1ccccc1C(=O)N1CCN(c2ccccc2)CC1	none
O=C(CCSCc1cccc(Cl)c1)NCCc1ccc(Cl)cc1	PAFAH1B2 FP inh 28
CC(NC(=O)COC(=O)c1cccnc1Cl)C12CC3CC(CC(C3)C1)C2 (centres undefined)	PAFAH2 inh 44.6, PAFAH1B2 FP inh 50.5
CN(c1ccccc1)c1ccc(/C=C(/CCC(=O)O)c2nc3ccccc3s2)cc1[N+](=O)[O-]	PAFAH2 inh 41, PAFAH1B2 FP inh 94 (no result: PREPL inh, pPAFAH FP inh, Apaf1 inhib)
CC(C)c1nnc(NC(=O)C2CCCN2C(=O)Nc2ccc(F)cc2)s1 (centres undefined)	none
O=C(O)c1ccccc1O	none
O=C1NC(=Nc2ccccc2)SC1Cc1cccc(Cl)c1Cl (centres undefined)	pPAFAH FP inh 29 (no result: Apaf1 inhib)
Cc1ccc(NC(=O)COC(=O)Cc2csc(-c3cccc(F)c3)n2)cc1C	pPAFAH FP inh 27
Cc1cccc(OCC(=O)Nc2ccc(S(=O)(=O)Nc3cc(C)nc(C)n3)cc2)c1	none
O=C(c1ccc2c(c1)N(Cc1cccc(Cl)c1)C(=O)c1ccccc1S2(=O)=O)N1CCN(c2ccccn2)CC1	none
CN(c1ccccc1)S(=O)(=O)c1cccc(C(=O)OCC(=O)NCc2ccco2)c1	none
CN1CCN(c2nc3ccccc3nc2C(C#N)S(=O)(=O)c2ccccc2)CC1 (centres undefined)	none (no result: PAFAH1B3 inh, PAFAH2 inh, PAFAH1B2 FP inh)
CC(C)(C)[C@H]1COC(=O)[C@@H](Cc2ccc(F)cc2)C/C=C\C[C@@H](CC(=O)N[C@H](CO)Cc2ccccc2)C(=O)N1	PAFAH1B2 FP inh 66
Cc1ccc(SCCC(=O)Nc2ccc(Br)c(C)c2)cc1	none
CCOc1ccc(Br)cc1S(=O)(=O)Nc1ccc(C(=O)Nc2ccc(C)cc2)cc1	none
CCOc1ccc(OCCSc2nc(-c3ccccc3)cc(=O)[nH]2)cc1	none
Fc1ccc(NC(=S)Nc2cccc3ccccc23)cc1F	Apaf1 inhib 81
NC(=O)c1ccc(N=C2C(=O)Nc3ccc([N+](=O)[O-])cc32)cc1	PAFAH1B3 inh 56, Apaf1 inhib 56
CCN(C(=O)COC(=O)c1c(C)c(-c2ccccc2)nc2ccccc12)C1CCS(=O)(=O)C1 (centres undefined)	none
O=C(Nc1cc(-c2ccccc2)nn1-c1c(Cl)cccc1Cl)c1ccc(F)cc1	none
COc1ccc(NS(=O)(=O)c2ccc(NC(=O)C3CCCO3)cc2)cc1 (centres undefined)	pPAFAH FP inh 26
CN(C)c1nc(N)c(C#N)c(C#N)c1C#N	none (no result: PREPL inh, pPAFAH FP inh, Apaf1 inhib)
